This note sets out measurements from PMC6522132 (Cell chemical biology, 2017).

The target in one experiment is wt-EphA4 LBD (Homo sapiens, UniProt P54764). The experiment in a line: Isothermal titration calorimetry. The experiment is classed as binding. The settings on record: result in words. For orientation: Isothermal titration calorimetry measures the heat released or taken up as one component is titrated into another.
A further experiment addresses EphA4-LBD (Homo sapiens, UniProt P54764). The experiment is described as follows: NMR ligand titration. Conditions: result in words. The experiment is classed as binding. In a few lines:
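Purified human EphA4 ligand-binding domain (LBD), 13Cε-methionine-labelled for the titration, in 50 mM potassium phosphate pH 6.5 with 100 mM NaCl, at 27 °C. 2D [13C,1H]- or [15N,1H]-HSQC spectra of 50 μM LBD were compared with and without test compound. The compound was titrated at 10–50 μM against a DMSO control, and binding was read as chemical-shift changes.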

SMILES strings stand for the structures.

Chain of wt-EphA4 LBD (P54764 30-209 limits assumed): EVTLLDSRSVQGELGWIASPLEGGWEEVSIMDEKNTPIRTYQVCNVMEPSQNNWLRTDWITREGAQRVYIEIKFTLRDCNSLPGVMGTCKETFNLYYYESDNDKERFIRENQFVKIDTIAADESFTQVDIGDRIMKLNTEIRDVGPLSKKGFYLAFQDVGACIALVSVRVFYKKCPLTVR
Chain of EphA4-LBD (P54764 30-209 limits assumed): as above

On to `CC[C@H]1CN2CC[C@]3(C(=O)Nc4ccccc43)[C@@H]2C[C@@H]1/C(=C\OC)C(=O)OC` [rhyncophilin], for which, on wt-EphA4 LBD, the “binding to EphA4-LBD in ITC assay” value is “inactive”. Also, the “binding to EphA4-LBD in NMR assay” value on EphA4-LBD was “inactive”.
